Like-named read-outs stand apart in the source and are kept apart here.
Experiments:
[1] = test system: breast cancer cells MCF-7; experiment: MTT antiproliferative assay, MCF-7 under normoxia and hypoxia; type: cell-based, human; conditions: for IC50: Homo sapiens; for HCR, hypoxic cytotoxicity ratio: IC50(N)/IC50(H): MCF-7
Outline: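 MTT assay on MCF-7 cells grown in high-glucose DMEM with 10% FBS, penicillin and streptomycin at 37 °C and 5% CO2. Cells were seeded at 40 000 per well, and test compound (10 mM DMSO stock) was added after 24 h; controls got solvent. Cells were kept under normoxia (21% O2) or hypoxia (1% O2). IC50 is mean ± S.D. of 3 experiments; HCR = IC50(N)/IC50(H).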

[2] = test system: Capan-1; experiment: Antiproliferative assay, Capan-1; type: cell-based; conditions: Homo sapiens, CAPAN-1, read-out: IC50 Capan-1
[3] = test system: HCT-116; experiment: Antiproliferative assay, HCT-116; type: cell-based; conditions: Homo sapiens, HCT-116, read-out: IC50 HCT-116
[4] = test system: LN229; experiment: Antiproliferative assay, LN229; type: cell-based; conditions: Homo sapiens, LN-229, read-out: IC50 LN229
[5] = test system: NCI-H1975; experiment: Antiproliferative assay, NCI-H1975; type: cell-based; conditions: Homo sapiens, NCI-H1975, read-out: IC50 NCI-H1975
[6] = test system: DND-41; experiment: Antiproliferative assay, DND-41; type: cell-based; conditions: Homo sapiens, DND41, read-out: IC50 DND-41
[7] = test system: HL-60; experiment: Antiproliferative assay, HL-60; type: cell-based; conditions: Homo sapiens, HL-60, read-out: IC50 HL-60
[8] = test system: K562; experiment: Antiproliferative assay, K562; type: cell-based; conditions: Homo sapiens, K562, read-out: IC50 K562
[9] = test system: Z138; experiment: Antiproliferative assay, Z138; type: cell-based; conditions: Homo sapiens, Z-138, read-out: IC50 Z138
[10] = molecular target: hCA I (Homo sapiens, UniProt P00915); experiment: Stopped flow CO2 hydrase assay, hCA I; type: biochemical
Chain of hCA I (P00915 whole entry): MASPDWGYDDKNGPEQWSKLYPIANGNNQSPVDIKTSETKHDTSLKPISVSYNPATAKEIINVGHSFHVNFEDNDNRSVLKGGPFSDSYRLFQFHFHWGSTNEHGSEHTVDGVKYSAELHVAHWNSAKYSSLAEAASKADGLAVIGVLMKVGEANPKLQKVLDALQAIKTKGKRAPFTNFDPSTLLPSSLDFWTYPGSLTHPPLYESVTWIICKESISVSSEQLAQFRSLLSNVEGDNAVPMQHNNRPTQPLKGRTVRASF

[11] = molecular target: hCA II (Homo sapiens, UniProt P00918); experiment: Stopped flow CO2 hydrase assay, hCA II; type: biochemical
[12] = molecular target: hCA IX (Homo sapiens, UniProt Q16790); experiment: biochemical; type: biochemical
[13] = molecular target: hCA XII (Homo sapiens, UniProt O43570); experiment: Stopped flow CO2 hydrase assay, hCA XII; type: biochemical
Chain of hCA XII (O43570 25-354): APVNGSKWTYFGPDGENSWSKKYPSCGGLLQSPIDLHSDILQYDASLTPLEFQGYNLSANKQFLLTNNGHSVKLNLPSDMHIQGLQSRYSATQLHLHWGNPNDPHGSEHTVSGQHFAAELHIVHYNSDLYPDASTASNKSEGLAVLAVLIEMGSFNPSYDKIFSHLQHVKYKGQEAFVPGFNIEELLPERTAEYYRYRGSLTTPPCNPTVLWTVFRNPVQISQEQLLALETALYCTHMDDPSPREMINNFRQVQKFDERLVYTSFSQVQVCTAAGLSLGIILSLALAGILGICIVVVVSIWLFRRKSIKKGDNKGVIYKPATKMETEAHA

[14] = test system: panel of tumor cell lines; experiment: Antiproliferative activity over the panel of tumor cell lines; type: cell-based, human; conditions: for IC50: Homo sapiens
[15] = read-out: IC50 range over the tested tumor cell lines

SMILES	IC50 ([1]; MCF7, read-out: IC50 H) [nM]	IC50 ([1]; MCF7, read-out: IC50 N) [nM]	HCR, hypoxic cytotoxicity ratio: IC50(N)/IC50(H) [1]	IC50 [2] [nM]	IC50 [3] [nM]	IC50 [4] [nM]	IC50 [5] [nM]	IC50 [6] [nM]	IC50 [7] [nM]	IC50 [8] [nM]	IC50 [9] [nM]	Ki [10] [nM]	Ki [11] [nM]	Ki [12] [nM]	Ki [13] [nM]	IC50 [14, 15] [nM]	IC50 ([14]; read-out: IC50 range, all cell lines) [nM]	higher activity compared to other analogs ([14]; against most tumor cells)
NS(=O)(=O)c1ccc2c(c1)[n+]([O-])c(C(F)(F)F)c(C(=O)c1ccccc1)[n+]2[O-] [Compound 7h, 2-Benzoyl-6-sulfamoyl-3-(trifluoromethyl)quinoxaline 1,4-dioxide]	800 ± 50	1100 ± 100	1.4	1400 ± 70	1300 ± 80	1400 ± 30	1900 ± 100	2100 ± 200	1800 ± 100	1900 ± 200	1900 ± 100	51.5 ± 3.2	4.8 ± 0.3	> 10000	143 ± 11	1300 to 2100	1100 to 2100	1.5–20 times
N#Cc1c(-c2ccccc2)[n+]([O-])c2ccc(S(N)(=O)=O)cc2[n+]1[O-] [Compound 8a, 3-Phenyl-7-sulfamoylquinoxaline-2-carbonitrile 1,4-dioxide]	1300 ± 300	4800 ± 200	3.7	–	–	–	–	–	–	–	–	60.7 ± 2.6	4.4 ± 0.1	> 10000	111 ± 9.7	–	–	–
N#Cc1c(-c2ccc(Cl)cc2)[n+]([O-])c2ccc(S(N)(=O)=O)cc2[n+]1[O-] [Compound 8b, 3-(4-Chlorophenyl)-7-sulfamoylquinoxaline-2-carbonitrile 1,4-dioxide]	–	–	–	–	–	–	–	–	–	–	–	40.3 ± 3.1	5 ± 0.4	> 10000	133 ± 12	–	–	–
CC(=O)c1c(C)[n+]([O-])c2ccc(S(N)(=O)=O)cc2[n+]1[O-] [Compound 8g, 2-Acetyl-3-methyl-7-sulfamoylquinoxaline 1,4-dioxide]	2800 ± 400	11700 ± 1200	4.2	–	–	–	–	–	–	–	–	–	–	–	–	–	–	–
COc1cccc2c1C(=O)c1c(O)c3c(c(O)c1C2=O)C[C@@](O)(C(=O)CO)C[C@@H]3O[C@H]1C[C@H](N)[C@H](O)[C@H](C)O1 [DOXO, doxorubicin, reference compound]	400 ± 30	300 ± 30	0.7	–	–	–	–	–	–	–	–	–	–	–	–	–	–	–
COc1cc([C@@H]2c3cc4c(cc3[C@@H](O[C@@H]3O[C@@H]5CO[C@@H](C)O[C@H]5[C@H](O)[C@H]3O)[C@H]3COC(=O)[C@H]23)OCO4)cc(OC)c1O [Etoposide, etoposide, reference compound]	–	–	–	130 ± 10	2300 ± 100	1700 ± 100	1100 ± 100	290 ± 10	700 ± 40	1200 ± 60	300 ± 20	–	–	–	–	130 to 2300	–	–
Nc1n[n+]([O-])c2ccccc2[n+]1[O-] [TPZ, Tirapazamine, reference compound]	4500 ± 1100	24200 ± 3300	5.4	–	–	–	–	–	–	–	–	–	–	–	–	–	–	–

— PMC11265520 (RSC Advances, 2024)
